For series [1], the system named is Rattus norvegicus. The experiment in a line: Antidiabetic activity in ZDF rat assessed as triglyceride level at 100 mg/kg, po QD for 40 days (reference value: 618+/-52 mg/dL). The format is functional.
Series [2] has as its system Rattus norvegicus. The series is described as follows: Antidiabetic activity in ZDF rat assessed as blood glucose level at 3 mg/kg, po QD for 40 days (reference value: 771+/-60 mg/dL). Format: functional.
Series [3] is described as follows: AUC in ZDF rat at 3 mg/kg, po. As to conditions: plasma. Format: ADME, organism-based. Details: dose 3 mg/kg, route oral. The method in brief: (§1)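 Male ZDF rats; satellite animals outside the efficacy groups were given oral doses of 3, 10 or 100 mg/kg. Plasma Cmax and AUC were calculated from these animals.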
The nature of series [4]: AUC in ZDF rat at 100 mg/kg, po. The format is ADME, organism-based. Details: dose 100 mg/kg, route oral. As to conditions: plasma. The method in brief: as §1
Series [5] is described as follows: Cmax in ZDF rat at 10 mg/kg, po. The format is ADME, organism-based. As to conditions: in vivo. Details: dose 10 mg/kg, route oral. The method in brief:
as §1

Series [6] can be described thus: AUC in rat at 5 mg/kg, po. Format: ADME, organism-based. Details: dose 5 mg/kg, route oral. The following applies: plasma.
Series [7] relates to Rattus norvegicus. The experiment in a line: Antidiabetic activity in ZDF rat assessed as triglyceride level at 0.1 mg/kg, po QD for 40 days (reference value: 618+/-52 mg/dL). Format: functional.
A short description of series [8]: Oral bioavailability in rat at 5 mg/kg. Format: ADME, organism-based. The following applies: in vivo.
Series [9] can be described thus: Cmax in SHR rat at 1 mg/kg, po. The format is ADME, organism-based. As to conditions: in vivo. Details: dose 1 mg/kg, route oral. In outline:
(§2)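 SHR received a single oral dose of 1, 3 or 10 mg/kg. Systemic exposure was determined as plasma Cmax and AUC.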

The test system of series [10] is Rattus norvegicus. The series is described as follows: Antidiabetic activity in ZDF rat assessed as body weight gain at 10 mg/kg, po QD for 40 days (reference value: 133+/-9 g). Format: functional. The method in brief: (§3)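 Male ZDF rats, starting at about 6 weeks old, were dosed orally once daily for 40 days in 1.5% CMC/0.2% Tween 20 suspension, n = 8/group. Body weight was followed over the study. Gain was calculated per animal from day 0 to day 40 and compared with vehicle and pioglitazone (3 mg/kg) groups. Data are mean ± SEM.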

The subject of series [11] is Rattus norvegicus. The series is described as follows: Antidiabetic activity in ZDF rat assessed as blood glucose level at 30 mg/kg, po QD for 40 days (reference value: 771+/-60 mg/dL). The format is functional.
Series [12] relates to Rattus norvegicus. The experiment in a line: Antidiabetic activity in ZDF rat assessed as blood glucose level at 1 mg/kg, po QD for 40 days (reference value: 771+/-60 mg/dL). The format is functional.
Series [13] relates to Rattus norvegicus. The experiment in a line: Antihypertensive activity in SHR rat assessed as decrease in arterial blood pressure at 0.3 to 10 mg/kg, po administered as single dose measured after 20 hrs. As to conditions: Artery. The format is functional, organism-based. The method in brief:
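SHR carried aortic radiotelemetry transmitters implanted under Telazol anesthesia and recovered for at least 1 week. Rats were randomized by 2 h baseline mean BP. Each received vehicle by oral gavage on Day 0 and a single drug dose (0.3–10 mg/kg) on Day 1, with BP followed 20 h each day. The change was taken as Day 1 minus Day 0, n = 8/group.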

The subject of series [14] is Rattus norvegicus. The experiment in a line: Antidiabetic activity in ZDF rat assessed as body weight gain at 0.1 mg/kg, po QD for 40 days (reference value: 133+/-9 g). Format: functional. In outline:
as §3

Series [15] can be described thus: Cmax in ZDF rat at 3 mg/kg, po. As to conditions: in vivo. Details: dose 3 mg/kg, route oral. Format: ADME, organism-based. In outline: as §1
The target in series [16] is T1, Peroxisome proliferator-activated receptor alpha (Homo sapiens) (UniProt Q07869).
T1 sequence (whole entry): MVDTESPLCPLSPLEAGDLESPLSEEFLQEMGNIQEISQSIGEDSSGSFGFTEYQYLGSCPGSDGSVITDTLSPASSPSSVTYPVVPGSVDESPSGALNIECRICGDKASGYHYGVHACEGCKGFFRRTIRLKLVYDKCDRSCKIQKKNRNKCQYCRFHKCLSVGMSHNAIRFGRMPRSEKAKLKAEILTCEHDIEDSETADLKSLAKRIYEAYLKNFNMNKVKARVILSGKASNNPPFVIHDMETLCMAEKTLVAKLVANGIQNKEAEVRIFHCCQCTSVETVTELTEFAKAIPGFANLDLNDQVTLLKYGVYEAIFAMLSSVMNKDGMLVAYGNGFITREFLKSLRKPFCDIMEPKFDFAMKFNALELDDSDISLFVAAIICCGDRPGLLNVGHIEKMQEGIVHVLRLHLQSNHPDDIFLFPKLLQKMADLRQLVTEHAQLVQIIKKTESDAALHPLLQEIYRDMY
The series is described as follows: Transactivation of human PPARalpha.

Series [17] is described as follows: Cmax in SHR rat at 3 mg/kg, po. The format is ADME, organism-based. As to conditions: in vivo. Details: dose 3 mg/kg, route oral. In outline:
as §2

The target of series [18] is T2, Peroxisome proliferator-activated receptor gamma (Homo sapiens, UniProt P37231).
T2 sequence (P37231 whole entry): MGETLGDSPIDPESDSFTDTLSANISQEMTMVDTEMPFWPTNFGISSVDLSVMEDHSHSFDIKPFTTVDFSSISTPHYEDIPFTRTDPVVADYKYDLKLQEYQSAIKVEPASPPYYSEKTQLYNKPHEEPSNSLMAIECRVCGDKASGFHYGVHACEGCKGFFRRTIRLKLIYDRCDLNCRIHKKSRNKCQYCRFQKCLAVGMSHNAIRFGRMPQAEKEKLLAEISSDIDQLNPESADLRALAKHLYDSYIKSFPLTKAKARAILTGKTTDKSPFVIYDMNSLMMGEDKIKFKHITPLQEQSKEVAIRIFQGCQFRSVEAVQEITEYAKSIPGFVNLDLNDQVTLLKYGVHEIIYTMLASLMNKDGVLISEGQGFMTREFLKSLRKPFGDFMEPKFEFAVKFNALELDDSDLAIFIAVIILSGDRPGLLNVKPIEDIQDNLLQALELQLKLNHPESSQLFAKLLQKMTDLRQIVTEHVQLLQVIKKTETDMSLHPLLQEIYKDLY
The series is described as follows: Partial agonist activity at human PPARgamma-LBD/Gal4 DNA binding domain by transactivation assay.

For series [19], the system named is Rattus norvegicus. The experiment in a line: Antidiabetic activity in ZDF rat assessed as adiponectin level at 10 mg/kg, po QD for 40 days (reference value: 11.9+/-1.5 ug/ml). Format: functional.
Series [20] in a line: AUC in SHR rat at 3 mg/kg, po. Format: ADME, organism-based. The following applies: plasma. Also noted: dose 3 mg/kg, route oral. The method in brief:
as §2

The target in series [21] is T3, Type-2 angiotensin II receptor (Homo sapiens, UniProt P50052).
T3 sequence (P50052 whole entry): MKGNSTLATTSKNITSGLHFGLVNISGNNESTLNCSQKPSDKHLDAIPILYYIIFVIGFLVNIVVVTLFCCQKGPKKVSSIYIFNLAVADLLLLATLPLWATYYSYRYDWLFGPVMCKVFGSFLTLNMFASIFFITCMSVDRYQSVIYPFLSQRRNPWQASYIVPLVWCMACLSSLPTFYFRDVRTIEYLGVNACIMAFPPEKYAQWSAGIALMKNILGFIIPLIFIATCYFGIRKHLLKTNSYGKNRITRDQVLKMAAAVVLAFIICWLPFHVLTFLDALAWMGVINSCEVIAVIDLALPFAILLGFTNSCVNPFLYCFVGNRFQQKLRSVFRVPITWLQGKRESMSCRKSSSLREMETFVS
The series is described as follows: Binding affinity to human Angiotensin receptor 2.

In series [22] the test system is Rattus norvegicus. The experiment in a line: Antidiabetic activity in ZDF rat assessed as triglyceride level at 30 mg/kg, po QD for 40 days (reference value: 618+/-52 mg/dL). The format is functional.
Series [23] is described as follows: Clearance in rat at 1 mg/kg, iv. The format is ADME, organism-based. As to conditions: in vivo. Details: dose 1 mg/kg, route intravenous.
Series [24] has as its system Rattus norvegicus. The series is described as follows: Antidiabetic activity in ZDF rat assessed as adiponectin level at 3 mg/kg, po QD for 40 days (reference value: 11.9+/-1.5 ug/ml). Format: functional.

Active and inactive are the calls of the source. The calls are words filed in the database; no cut-off is given here.

Turning to `CCc1nc2c(C)cc(CC(C)C)nc2n1[C@H]1CCc2cc(-c3ccccc3-c3nnn[nH]3)ccc21`, the Activity with Rattus norvegicus [1] amounted to 151 mg/dL; with Rattus norvegicus [2], 520 mg/dL; in the series with Rattus norvegicus [7], 559 mg/dL; with Rattus norvegicus [10] it was 200 g; in the series with Rattus norvegicus [11], 140 mg/dL; in the series on Rattus norvegicus [12], 612 mg/dL. Moreover, the Activity came out at 128 g in the series on Rattus norvegicus [14], 24.4 µg/mL in the series on Rattus norvegicus [19], 288 mg/dL with Rattus norvegicus [22] and 11.4 µg/mL with Rattus norvegicus [24]. The AUC was 4.4 µg·h/mL in series [3], 2600 µg·h/mL in series [4], 4.95 µg·h/mL in [6] and 1.28 µg·h/mL in [20]. Moreover, the Cmax in series [5] was 2730 ng/mL; in [9], 74 ng/mL; in series [15], 267 ng/mL; in series [17], 283 ng/mL. Also, in series [8], the bioavailability was determined as 80%. Further, the result with Rattus norvegicus [13] was Active. In series [16], the outcome was inactive. This molecule showed an EC50 in series [18] of 212 nM. Further, in [21], the Ki was above 10000 nM. Also, the clearance in [23] stood at 14 mL/min/kg.

The values above are taken from ChEMBL document CHEMBL1800018, “Discovery of a series of imidazo[4,5-b]pyridines with dual activity at angiotensin II type 1 receptor and peroxisome proliferator-activated receptor-γ” (J Med Chem, 2011).
